Experimental findings from ChEMBL document CHEMBL1240339, “Raft nanodomains contribute to Akt/PKB plasma membrane recruitment and activation” (Nat Chem Biol, 2008) are described below.

What all share (assay type): cell-based
Test [1] has as its target T1, Squalene synthase (Mus musculus) (UniProt P53798).
T1 sequence (whole entry): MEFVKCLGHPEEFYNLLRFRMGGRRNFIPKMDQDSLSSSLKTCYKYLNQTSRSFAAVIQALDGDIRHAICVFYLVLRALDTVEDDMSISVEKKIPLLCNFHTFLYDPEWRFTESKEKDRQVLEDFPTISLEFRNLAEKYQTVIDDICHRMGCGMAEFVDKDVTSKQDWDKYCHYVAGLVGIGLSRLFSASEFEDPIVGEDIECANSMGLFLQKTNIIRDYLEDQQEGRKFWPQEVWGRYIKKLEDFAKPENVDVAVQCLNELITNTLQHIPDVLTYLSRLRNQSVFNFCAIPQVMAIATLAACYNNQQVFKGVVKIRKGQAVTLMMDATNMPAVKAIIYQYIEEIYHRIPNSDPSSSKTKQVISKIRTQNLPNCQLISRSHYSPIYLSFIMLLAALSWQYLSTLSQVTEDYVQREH
Description: Inhibition of squalene synthase in mouse DWT6.11 cells assessed as cholesterol level at 5 uM after 14 to 18 hrs by fluorescence correlation spectroscopy relative to control. Further details: scale not given: the % may be the effect or the level left.

For test [2], the target named is T2, Squalene synthase (Homo sapiens) (UniProt P37268).
T2 sequence (whole entry): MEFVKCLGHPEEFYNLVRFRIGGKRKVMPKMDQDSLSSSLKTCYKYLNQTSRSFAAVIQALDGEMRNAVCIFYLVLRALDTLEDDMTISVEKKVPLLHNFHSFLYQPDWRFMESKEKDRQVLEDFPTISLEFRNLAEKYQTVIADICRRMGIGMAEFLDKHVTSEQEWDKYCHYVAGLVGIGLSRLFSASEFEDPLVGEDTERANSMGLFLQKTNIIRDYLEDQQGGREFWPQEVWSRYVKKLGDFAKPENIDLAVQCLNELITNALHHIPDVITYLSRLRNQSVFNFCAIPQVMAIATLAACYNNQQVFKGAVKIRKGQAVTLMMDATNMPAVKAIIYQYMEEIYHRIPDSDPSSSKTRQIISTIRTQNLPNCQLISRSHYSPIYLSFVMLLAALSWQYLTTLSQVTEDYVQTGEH
Description: Inhibition of squalene synthase in human Jurkat JA16 cells assessed as cholesterol level at 5 uM after 14 to 18 hrs by fluorescence correlation spectroscopy relative to control. Details: scale not given: the % may be the effect or the level left.

In test [3] the test system is COS-7. As to the kind of experiment: Inhibition of squalene synthase in african green monkey COS7 cells assessed as cholesterol level at 5 uM after 14 to 18 hrs by fluorescence correlation spectroscopy relative to control. Further details: scale not given: the % may be the effect or the level left. The settings on record: Chlorocebus aethiops.
Test [4] is filed under the species Mus musculus. Description: Inhibition of CD-28 triggered Ras/MAPK in mouse DWT6.11 cells by immunoblotting analysis. In short, it runs like this: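 DWT6.11 cells were pretreated with myriocin (25 µM, 48 h in complete medium, then serum-starved 14–18 h). They were stimulated or not with CD28 monoclonal antibody. The Ras/MAPK pathway was read as ERK phosphorylation by immunoblotting.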
Background: A western blot detects proteins with antibodies after separation by electrophoresis.

The target in test [5] is T1, Squalene synthase (Mus musculus). As to the kind of experiment: Inhibition of squalene synthase in mouse DWT6.11 cells assessed as sphingomyelin level at 5 uM after 14 to 18 hrs by fluorescence correlation spectroscopy relative to control. Details: scale not given: the % may be the effect or the level left.
The test system of test [6] is Jurkat. As to the kind of experiment: Inhibition of serine palmitoyltransferase in human Jurkat JA16 cells assessed as sphingomyelin level at 5 uM after 14 to 18 hrs by fluorescence correlation spectroscopy relative to control. Details: scale not given: the % may be the effect or the level left.
The test system of test [7] is COS-7. As to the kind of experiment: Inhibition of squalene synthase in african green monkey COS7 cells assessed as of cholesterol level at 5 uM after 14 to 18 hrs by fluorescence correlation spectroscopy relative to control. Details: scale not given: the % may be the effect or the level left. Conditions: Chlorocebus aethiops.
Test [8] deals with Jurkat. As to the kind of experiment: Inhibition of serine palmitoyltransferase in human Jurkat JA16 cells assessed as sphingomyelin level at 25 uM after 14 to 18 hrs by fluorescence correlation spectroscopy relative to control. Further details: scale not given: the % may be the effect or the level left.
The subject of test [9] is COS-7. As to the kind of experiment: Inhibition of serine palmitoyltransferase in african green monkey COS7 cells assessed as sphingomyelin level at 10 uM after 14 to 18 hrs by fluorescence correlation spectroscopy relative to control. Further details: scale not given: the % may be the effect or the level left. Conditions: Chlorocebus aethiops.
Test [10] deals with RAC-alpha serine/threonine-protein kinase (Mus musculus) (UniProt P31750). Description: Inhibition of CD-28 triggered Akt phosphorylation in mouse DWT6.11 cells assessed as enzyme phosphorylation at Thr308 by immunoblotting relative to control. The settings on record: concentration not given here. A digest of the protocol:
(§1)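 DWT6.11 mouse T cells were given 25 µM myriocin for 48 h in complete medium, then serum-starved 14–18 h with 25 µM myriocin, then stimulated with CD28 monoclonal antibody. Akt Thr308 and Ser473 phosphorylation induction was quantified by immunoblotting as % of untreated cells, mean ± s.d., n = 3.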

Test [11] shares this target. Description: Inhibition of CD-28 triggered Akt phosphorylation in mouse DWT6.11 cells assessed as enzyme phosphorylation at Ser473 by immunoblotting relative to control. The settings on record: concentration not given here. A digest of the protocol: as §1
The species named for test [12] is Mus musculus. As to the kind of experiment: Inhibition of serine palmitoyltransferase in mouse DWT6.11 cells assessed as sphingomyelin level at 25 uM after 14 to 18 hrs by fluorescence correlation spectroscopy relative to control. Details: scale not given: the % may be the effect or the level left.
The species entered for test [13] is Mus musculus. As to the kind of experiment: Inhibition of serine palmitoyltransferase in mouse DWT6.11 cells assessed as cholesterol level at 25 uM after 14 to 18 hrs by fluorescence correlation spectroscopy relative to control. Further details: scale not given: the % may be the effect or the level left.
Test [14] deals with T2, Squalene synthase (Homo sapiens). Description: Inhibition of squalene synthase in human Jurkat JA16 cells assessed as cholesterol level at 25 uM after 14 to 18 hrs by fluorescence correlation spectroscopy relative to control. Further details: scale not given: the % may be the effect or the level left.
Test [15] relates to COS-7. Description: Inhibition of serine palmitoyltransferase in african green monkey COS7 cells assessed as cholesterol level at 10 uM after 14 to 18 hrs by fluorescence correlation spectroscopy relative to control. Details: scale not given: the % may be the effect or the level left. Conditions: Chlorocebus aethiops.
The subject of test [16] is Jurkat. Description: Inhibition of serine palmitoyltransferase in human Jurkat JA16 cells assessed as lateral diffusion of the outer membrane leaflet-linked FL-PE nanodomain at 25 uM after 14 to 18 hrs by fluorescence correlation spectroscopy.

Where “and” joins values, the source holds several entries; their conditions need not be identical. Equal entries are not always repeated. Calls of active or inactive are those of the source. The calls are words filed in the database; no cut-off is given here.

Chain of RAC-alpha serine/threonine-protein kinase (Mus musculus) (P31750 whole entry): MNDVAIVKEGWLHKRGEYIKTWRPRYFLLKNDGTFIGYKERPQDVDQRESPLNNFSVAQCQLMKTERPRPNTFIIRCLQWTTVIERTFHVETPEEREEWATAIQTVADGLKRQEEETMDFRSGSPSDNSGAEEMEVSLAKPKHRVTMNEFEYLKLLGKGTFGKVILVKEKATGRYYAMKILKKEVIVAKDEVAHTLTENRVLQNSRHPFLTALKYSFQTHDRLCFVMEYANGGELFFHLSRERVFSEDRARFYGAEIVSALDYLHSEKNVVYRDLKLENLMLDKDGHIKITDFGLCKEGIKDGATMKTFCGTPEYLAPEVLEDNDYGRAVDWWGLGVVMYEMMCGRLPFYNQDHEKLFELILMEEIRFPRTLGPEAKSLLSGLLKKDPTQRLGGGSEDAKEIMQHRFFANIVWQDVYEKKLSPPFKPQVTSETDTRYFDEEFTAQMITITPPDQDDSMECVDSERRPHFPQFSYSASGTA

Consider `C=C(CC[C@]12O[C@H](C(=O)O)[C@@](O)(C(=O)O)[C@](C(=O)O)(O1)[C@H](OC(=O)/C=C/[C@@H](C)C[C@@H](C)CC)[C@H]2O)[C@@H](OC(C)=O)[C@H](C)Cc1ccccc1`, for which the Activity turned out to be 64% in test [1]; 81% in [2]; 73% in the test with COS-7 [3]; 103% in test [5]; 97% in the test with Jurkat [6]; 90% in the test with COS-7 [7]. Moreover, in the test filed under Mus musculus [4], the inhibition result was “inactive”.

Take `CCCCCCC(=O)CCCCCC/C=C/C[C@@H](O)[C@H](O)[C@@](N)(CO)C(=O)O`: the Activity was found to be 28% in the test with Jurkat [8]; 30% in the test with COS-7 [9]; 24% in the test listed under Mus musculus [12]; 98% in the test listed under Mus musculus [13]; 97% in test [14]; 92% with COS-7 [15]. Moreover, the Activity in the test with Jurkat [16] is 0.9 ms and 0.8 um2/s. For the same molecule, the inhibition was 50.8% in [10] and 51.2% in test [11]. Besides, in the test filed under Mus musculus [4], the inhibition result was “inactive”.

As usually defined, the inhibition is the share of the control response that was lost under treatment.
